As a reminder, the inhibition in vivo is the percentage by which the read-out fell short of the control. One may read the pEC50 as the EC50 on a negative log10 scale, so that one unit is a factor of ten.

The structures appear in SMILES notation. pEC50: −log10 of the molar value. Where only a bound is given, the exact number is not on record here.

The values below come from ChEMBL document CHEMBL1250517, “Synthesis and characterization of novel indole derivatives reveal improved therapeutic agents for treatment of ischemia/reperfusion (I/R) injury” (J Med Chem, 2010).

Assay [1] deals with Mus musculus. Nature of the assay: Antiinflammatory activity in Kunming mouse assessed as inhibition of xylene-induced ear edema at 20 mg/kg, po. It is filed as functional.
Assay [2] has as its system Rattus norvegicus. As to the kind of experiment: Antiinflammatory activity in Wistar rat assessed as inhibition of carrageenan-induced paw edema at 20 mg/kg, po administered prior to carrageenan challenge measured after 1 hrs post carrageenan challenge. Format: functional.
Assay [3] concerns Rattus norvegicus. Nature of the assay: Antiinflammatory activity in Wistar rat assessed as inhibition of carrageenan-induced paw edema at 20 mg/kg, po administered prior to carrageenan challenge measured after 3 hrs post carrageenan challenge. It is filed as functional. (In general: Carrageenan injected into the paw causes an acute inflammation.)
Assay [4] concerns Rattus norvegicus. Nature of the assay: Antiinflammatory activity in Wistar rat assessed as inhibition of carrageenan-induced paw edema at 20 mg/kg, po administered prior to carrageenan challenge measured after 5 hrs post carrageenan challenge. It is filed as functional.
Assay [5] concerns Mus musculus. As to the kind of experiment: Antiinflammatory activity in Kunming mouse assessed as inhibition of xylene-induced ear edema at 10 mg/kg, po. Format: functional.
Assay [6] deals with Mus musculus. As to the kind of experiment: Antiinflammatory activity in Kunming mouse assessed as inhibition of xylene-induced ear edema at 5 mg/kg, po. Format: functional.
The subject of assay [7] is PC-12. As to the kind of experiment: Antioxidant activity against nitric oxide scavenging activity in rat PC12 cells assessed as cell survival after 14 hrs by MTT assay. It is filed as functional, cell-based. The conditions noted are these: PC-12, 14 h. The method in brief:
(§1)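 PC12 cells (rat adrenal medulla pheochromocytoma) are exposed to free radicals. Compound is given either as preincubation before radical exposure or as incubation after exposure. Viability is read by MTT reduction.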

For assay [8], the system named is PC-12. As to the kind of experiment: Antioxidant activity against H2O2 scavenging activity in rat PC12 cells assessed as cell survival after 14 hrs by MTT assay. It is filed as functional, cell-based. The settings on record: PC-12, 14 h. Summed up:
as §1
A general note: Tetrazolium assays rely on reduction of a dye to a coloured formazan, in cell work by metabolically active cells.

Assay [9] has as its system PC-12. Nature of the assay: Antioxidant activity against hydroxyl scavenging activity in rat PC12 cells assessed as cell survival after 14 hrs by MTT assay. Format: functional, cell-based. The settings on record: PC-12, 14 h. Summed up:
as §1

Assay [10] has as its system Rattus norvegicus. As to the kind of experiment: Antiinflammatory activity against ischemia-reperfused lung tissue edema Wistar rat assessed as ratio of wet tissue weight to dry tissue weight at 20 mg/kg, ip. Format: functional. The settings on record: route intraperitoneal. Summed up:
(§2)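 Hind-limb ischemia/reperfusion injury model in rats, with compound at 20 mg/kg. Local injury assessed in skeletal muscle and remote injury in lung. Tissue edema is expressed as wet-to-dry tissue weight ratio. Lipid peroxidation is measured as MDA in plasma and lung, and histology uses H&E-stained sections.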

Assay [11] deals with Rattus norvegicus. Nature of the assay: Antiinflammatory activity in ischemia-reperfused Wistar rat assessed as TNFalpha level at 20 mg/kg, ip (RVb = 123.4 +/- 8.9 pg/mL). It is filed as functional. The settings on record: route intraperitoneal. Summed up: as §2
In assay [12] the test system is Rattus norvegicus. As to the kind of experiment: Antiinflammatory activity in ischemia-reperfused Wistar rat assessed as plasma MDA level at 20 mg/kg, ip (RVb = 3.53 +/- 0.34 nmol/mL). Format: functional. The conditions noted are these: route intraperitoneal. Summed up: as §2
Assay [13] concerns Rattus norvegicus. Nature of the assay: Antiinflammatory activity in ischemia-reperfused Wistar rat assessed as lung MDA level at 20 mg/kg, ip measured per gram of tissue (RVb = 72.4 +/- 5.1 nmol). It is filed as functional. The conditions noted are these: route intraperitoneal. Summed up: as §2
Assay [14] deals with Rattus norvegicus. Nature of the assay: Antiinflammatory activity in ischemia-reperfused Wistar rat assessed as MPO level at 20 mg/kg, ip (RVb = 17.3 +/- 0.8 U/g). Format: functional. The conditions noted are these: route intraperitoneal. Summed up:
as §2

Assay [15] has as its system Rattus norvegicus. Nature of the assay: Antiinflammatory activity against ischemia-reperfused muscle tissue edema Wistar rat assessed as ratio of wet tissue weight to dry tissue weight at 20 mg/kg, ip. It is filed as functional. The conditions noted are these: route intraperitoneal. The method in brief: as §2

For `C[C@H]1O[C@@H](CC=O)OC[C@H]1NC(=O)Cc1ccccc1`, the inhibition in vivo at 20 mg/kg with Mus musculus [1] came to 21.9%; in the assay with Rattus norvegicus [2] it was 18.4%; with Rattus norvegicus [3] it was 17.5%; in the assay on Rattus norvegicus [4] it was 12.9%.

Regarding `COC(C[C@H]1OC[C@@H](NC(=O)Cc2ccccc2)[C@@H](C)O1)OC`, the inhibition in vivo at 20 mg/kg stood at 38.1% in the assay with Mus musculus [1], 23.6% in the assay on Rattus norvegicus [2], 33.3% in the assay on Rattus norvegicus [3] and 17.1% in the assay on Rattus norvegicus [4].

In the case of `COc1ccc2[nH]c3c(c2c1)CCN[C@@H]3C[C@H]1OC[C@@H](NC(=O)Cc2ccccc2)[C@@H](C)O1`, the inhibition in vivo at 20 mg/kg in the assay with Mus musculus [1] came to 66%; with Rattus norvegicus [2], 44.7%; with Rattus norvegicus [3] it was 52.4%; in the assay on Rattus norvegicus [4], 34.3%. Also, the inhibition in vivo at 10 mg/kg with Mus musculus [5] was 32.3%. In addition, the inhibition in vivo at 5 mg/kg with Mus musculus [6] came to 18.1%. In addition, the pEC50 with PC-12 [7] was under 4.00; with PC-12 [8], 4.06; in the assay with PC-12 [9] it was 4.10.

For the molecule `C[C@H]1O[C@@H](C[C@H]2NCCc3c2[nH]c2ccccc32)OC[C@H]1NC(=O)Cc1ccccc1`, the inhibition in vivo at 20 mg/kg in the assay on Mus musculus [1] was 44.4%; with Rattus norvegicus [2], 34.2%; in the assay on Rattus norvegicus [3], 47.6%; in the assay with Rattus norvegicus [4] it was 21.4%.

As for `COC(=O)[C@@H]1Cc2c([nH]c3ccccc23)[C@@H](C[C@H]2OC[C@@H](NC(=O)Cc3ccccc3)[C@@H](C)O2)N1`, the inhibition in vivo at 20 mg/kg with Mus musculus [1] is 60%; in the assay with Rattus norvegicus [2], 39.5%; in the assay on Rattus norvegicus [3], 49.2%; in the assay on Rattus norvegicus [4] it was 35.7%. In addition, in the assay on Mus musculus [5], the inhibition in vivo at 10 mg/kg was 30.1%. The inhibition in vivo at 5 mg/kg in the assay on Mus musculus [6] came out at 16.8%. In addition, the pEC50 in the assay on PC-12 [7] was under 4.00; in the assay with PC-12 [8], 4.04; in the assay with PC-12 [9] it was 4.06.

`COC(=O)[C@@H]1Cc2c([nH]c3ccccc23)[C@H](C[C@H]2OC[C@@H](NC(=O)Cc3ccccc3)[C@@H](C)O2)N1`: the inhibition in vivo at 20 mg/kg came to 40.6% in the assay with Mus musculus [1], 28.9% with Rattus norvegicus [2], 38.1% with Rattus norvegicus [3] and 20% with Rattus norvegicus [4].

In the case of `COc1ccc2[nH]c3c(c2c1)CCN[C@@H]3C[C@H]1OC[C@@H](N)[C@@H](C)O1`, the Ratio in the assay with Rattus norvegicus [10] came out at 3.98; with Rattus norvegicus [15], 4.03. Besides, the inhibition in vivo at 20 mg/kg with Mus musculus [1] came out at 81.5%; in the assay with Rattus norvegicus [2], 31.5%; in the assay with Rattus norvegicus [3] it was 68.5%; in the assay on Rattus norvegicus [4], 57.1%. Also, the inhibition in vivo at 10 mg/kg in the assay on Mus musculus [5] worked out at 57.8%. Also, the inhibition in vivo at 5 mg/kg in the assay with Mus musculus [6] is 30.5%. Moreover, the figures for the pEC50 in the assay on PC-12 [7], in the assay with PC-12 [8] and in the assay with PC-12 [9] were 4.05, 4.49 and 4.59, respectively. Besides, the Activity in the assay with Rattus norvegicus [11] came out at 76.6 pg/mL; in the assay with Rattus norvegicus [12], 2.05 nmol/mL; in the assay on Rattus norvegicus [13] it was 49.5 nmol; with Rattus norvegicus [14], 10.7 U/g.

Consider `C[C@H]1O[C@@H](C[C@H]2NCCc3c2[nH]c2ccccc32)OC[C@H]1N`, for which the inhibition in vivo at 20 mg/kg in the assay with Mus musculus [1] is 50.4%; in the assay with Rattus norvegicus [2] it was 21%; in the assay on Rattus norvegicus [3], 59.7%; with Rattus norvegicus [4], 30%.

Turning to `COC(=O)[C@@H]1Cc2c([nH]c3ccccc23)[C@@H](C[C@H]2OC[C@@H](N)[C@@H](C)O2)N1`, the inhibition in vivo at 20 mg/kg with Mus musculus [1] was 74.3%; in the assay with Rattus norvegicus [2], 26.3%; with Rattus norvegicus [3], 61.4%; with Rattus norvegicus [4], 48.6%. Moreover, the inhibition in vivo at 10 mg/kg in the assay on Mus musculus [5] came out at 60%. Moreover, the inhibition in vivo at 5 mg/kg in the assay on Mus musculus [6] worked out at 35.2%. The pEC50 with PC-12 [7] was 4.02; in the assay on PC-12 [8] it was 4.34; in the assay on PC-12 [9], 4.29.

In the case of `COC(=O)[C@@H]1Cc2c([nH]c3ccccc23)[C@H](C[C@H]2OC[C@@H](N)[C@@H](C)O2)N1`, the inhibition in vivo at 20 mg/kg in the assay with Mus musculus [1] amounted to 45.1%; with Rattus norvegicus [2], 15.8%; in the assay on Rattus norvegicus [3] it was 39.7%; with Rattus norvegicus [4], 27.1%.

For `COc1ccc2c(c1)c(CC(=O)O)c(C)n2C(=O)c1ccc(Cl)cc1` [INDOMETHACIN], the inhibition in vivo at 10 mg/kg in the assay with Mus musculus [5] is 73.6%. Moreover, the inhibition in vivo at 20 mg/kg with Rattus norvegicus [2] is 47.3%; with Rattus norvegicus [3], 65.1%; with Rattus norvegicus [4] it was 54.3%.

Take `COc1ccc2[nH]cc(CCNC(C)=O)c2c1` [MELATONIN]: the Ratio in the assay with Rattus norvegicus [10] is 3.55; in the assay with Rattus norvegicus [15] it was 3.21. Besides, the Activity in the assay on Rattus norvegicus [11] amounted to 53.6 pg/mL; with Rattus norvegicus [12] it was 1.75 nmol/mL; with Rattus norvegicus [13], 40.6 nmol; with Rattus norvegicus [14] it was 8.6 U/g.
